# In the library only some 1.9% were active in any assay of this set; here they are far more common.
# F508del corr – F508del CFTR correction, initial screen, CFBE line, single point; CFBE cells, YFP halide quenching; stimulated with forskolin plus potentiator P3; % fluorescence drop versus neutral controls; activity (quench increase), % at 7.58 µM; hit rate 0.36% among 350,000; AID 720511, 2013;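 active means mean added fluorescence quench of at least 8% versus neutral control, with both replicates also reaching 8%; inconclusive means only one of the mean or replicate conditions met; inactive means mean below 8% and not both replicates reaching 8%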;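 further: cells transiently co-express mutant CFTR-F508del with the halide-sensitive YFP; corrector assay measuring rescue of mutant channel to the surface after 24 h compound exposure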
# Xi reactivation – activators of inactive X chromosome reactivation, primary screen, imaging, XiGFP fibroblasts, GFP high-content imaging, set 2. XiGFP mouse fibroblasts, % GFP-positive cells imaging, 3 d; cells co-treated with 5-aza-dC sensitizer; scaled so ellipticine positive control = 100%. activation, % at 7.58 µM. hit rate 0.055% among 360,000;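 active means mean normalized replicate activation at least 10% and every replicate at or above 10%; inconclusive means only one of the two criteria met; inactive means mean below 10% and not all replicates reach 10%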;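 further: 0% = median of on-plate neutral control wells and 100% = ellipticine 6 µM median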
#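 Assay system: SV40-immortalized XiGFP fibroblast cells, line 68-5-11; buffer or medium: DMEM plus 5-aza-dC sensitizer; compound: one concentration, pinned; timing: compounds 3 days, fix/stain 15 min at room temperature; benchmarks: positive control ellipticine, 6 µM final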
# PGC1a acetyl inh – inhibitors of PGC1a acetylation signal, primary screen, cell-based, U2OS, AlphaScreen, inhibitor mode; AlphaScreen anti-acetyl-lysine; with virally co-expressed GCN5 acetyltransferase; inhibition, % at 15.6 µM; AID 651687, 2012; hit rate 0.17% among 350,000;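 active means every replicate shows inhibition of at least 40%; inconclusive means mean inhibition at least 40% but some replicate below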;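 further: 0% = neutral control wells and 100% = positive control wells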
# Cneo AK release – Cryptococcus neoformans cell lysis inducers, primary screen, AK release luminescence, single concentration; C. neoformans lysis, adenylate kinase release luminescence, 4 h; normalised: neutral wells 0, clomiphene wells 100; lysis activity, % at 15 µM; hit rate 0.2% among 360,000;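 active means mean lysis activity across replicates of at least 80%, whatever share of replicates individually reach that level; inactive means mean lysis activity below 80%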
#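 Material – log-phase Cryptococcus neoformans yeast cells · Input – 5 × 10^6 yeast cells/mL · Medium – fresh YPD growth medium · Doses – single compound concentration per well · Timing – static 4 h at 37 °C with compound, 1 h detection · Detection – adenylate kinase release luminescence · Read-out – signal increase indicating cell lysis · Control set – Clomiphene as positive lysis control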
# FN deposition inh – inhibitors of fibronectin matrix deposition, primary screen, AH1F cells, Alexa488-fibronectin fluorescence, plate reader; AH1F fibroblasts, overnight; inhibition, % at 12.6 µM; hit rate 0.086% among 350,000;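 active means mean inhibition across replicates of 30% or more, regardless of how many single replicates reach that level; inconclusive means mean under 30% yet at least half of replicates reach 30%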;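 further: positive control wells lacked labelled fibronectin entirely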
#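 Test system: AH1F fibroblast monolayer depositing Alexa488-labelled fibronectin into matrix. Input: 10000 cells per well. Technique: fluorescence, ex 485 nm, em 525 nm. Buffer or medium: DMEM plus 2% serum, read in PBS. Timing: 1 h cell adhesion before compound, then overnight fibronectin incubation. Compound: single dose, pinned. Read-out basis: inhibition from reduced deposited-fibronectin fluorescence.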
# DENV2 CPE rescue – inhibitors of DENV2 cytopathic effect, primary screen, cell-based, plate reader, single concentration | AID 651640, 2012 | CPE inhibition, % at 9.99 µM | DENV2-infected cells, cytopathic effect rescue | hit rate 1.7% among 350,000; in the data active means CPE inhibition above about 20%, passing the limit was not always enough; inconclusive means no clear call, values can overlap the other calls; tested in BHK-21 cells;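 further: 0% = median of neutral control wells and 100% = median of positive control wells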
# * = called active by the depositor; ? = inconclusive; . = not tested or not shown; ! = not active in a repeat.
SMILES,F508del corr,Xi reactivation,PGC1a acetyl inh,Cneo AK release,FN deposition inh,DENV2 CPE rescue
O=[N+]([O-])c1c(Nc2ccc(O)cc2)cc(Cl)c2nonc12,-12,1,.,1,54*,6
N#Cc1ccc(-c2ccc(C3[C@@H]4CN(Cc5ccccc5F)C[C@H]3N4)cc2)cc1 (stereo partly drawn),-3,0,-10,.,19,-2
Cc1noc(C)c1NC(=O)Nc1ccc2c(c1)C(=O)N([C@H](C)CO)C[C@@H](C)[C@@H](CN(C)Cc1ccc(Cl)c(Cl)c1)OCCCC[C@H](C)O2,-1,0,-7,-3,.,9
NC(=NCCCCCCN=C(N)/N=C(\N)Nc1ccc(Cl)cc1)/N=C(\N)Nc1ccc(Cl)cc1,12*!,0,-6,54,0,?
COc1ccccc1S(=O)(=O)N[C@H]1CC[C@@H](CCNC(=O)C2CCCCC2)O[C@H]1CO,0,0,0,-5,6,?
COc1ccccc1N1CCN(C(=O)Cn2c(=O)oc3cc(S(=O)(=O)N4CCCC4)ccc32)CC1,-1,0,-13,-2,-1,33*
COc1ccc(NC(=O)N(C)C[C@@H]2Oc3ccc(NS(=O)(=O)c4ccccc4)cc3CC(=O)N([C@H](C)CO)C[C@H]2C)cc1,-2,-1,5,.,.,4
CCOCCCNC(=O)C(c1ccc(C)cc1)N(Cc1cccs1)C(=O)c1ccccn1 (stereo not drawn),2,26*,-2,.,.,-10
CCC(=O)Nc1ccc2c(c1)OC[C@@H](C)N(C(=O)Nc1ccccc1F)C[C@@H](C)[C@H](OC)CN(C)C2=O,-3,0,3,0,11,22*
CCCC#Cc1ccc([C@@H]2[C@@H](CO)N3CCCCN(CC4CCOCC4)C[C@@H]23)cc1,3,0,-2,0,.,?
COc1ccc(S(=O)(=O)N(C)C[C@@H]2Oc3ccc(NC(=O)C4CCCCC4)cc3CC(=O)N([C@@H](C)CO)C[C@@H]2C)cc1,-1,0,1,3,.,28*
C[C@@H]1CN([C@@H](C)CO)S(=O)(=O)c2ccc(C#Cc3ccccc3)cc2O[C@H]1CN(C)S(C)(=O)=O,2,-1,7,-2,.,27*
COc1ccc(C#Cc2cnc3c(c2)C(=O)N([C@@H](C)CO)C[C@H](C)[C@@H](CN(C)C(=O)CC2CC2)O3)cc1,1,-1,-1,88*,-2,-5
Cc1ccc(-c2nc(NC(=O)c3cc(C(C)(C)C)nn3C)sc2C)cc1Cl,5,0,.,0,-6,55*
COc1ccc(OC)c(C2CC(c3ccccc3)=NN2C(=S)Nc2ccccc2)c1 (stereo not drawn),11*,0,.,.,1,-7
O=C(NCC1CCCO1)c1ccccc1OCc1ccc(F)cc1 (stereo not drawn),1,0,2,0,-4,9
Cc1ccc(/C=N/NC(=O)C2COc3ccccc3O2)s1 (stereo not drawn),11*,0,-17,-1,20,-4
C[C@@H]1CN([C@H](C)CO)C(=O)c2cc(NC(=O)Nc3ccccc3)ccc2O[C@@H](C)CCCCO[C@@H]1CN(C)Cc1ccc(Cl)c(Cl)c1,0,0,-9,-11,4,1
O=C(NC1CCCCC1)N1CC(=O)N2[C@H](CO)[C@H](c3ccc(-c4cccc(F)c4)cc3)[C@H]2C1,-1,0,1,.,.,?
COc1ccc(S(=O)(=O)N2CCC(C(=O)N[C@H](C(=O)NCc3ccccc3)C(C)C)CC2)cc1,1,0,-6,5,-4,47*
COC(=O)C(CC#Cc1ccc2c(c1)[C@]1(C(=O)N2)[C@H](c2ccc(OCCO)cc2)N2[C@H](c3ccccc3)[C@H](c3ccccc3)OC(=O)[C@H]2[C@@H]1C(=O)Nc1nc2ccccc2s1)C(=O)OC,2,.,7,9,.,-2
Cc1ccc(C2=NC3(CCCCC3)NC2=S)cc1,4,0,.,.,5,22*
COc1ccccc1Oc1ccc2c(c1)C(=O)N(c1ccccc1)C2=O,.,.,.,0,-10,.
C[C@@H]1CN([C@@H](C)CO)C(=O)c2cccc(NC(=O)Nc3ccc(C(F)(F)F)cc3)c2O[C@@H]1CN(C)C(=O)Nc1cccc2ccccc12,-1,0,3,1,36*,?
C[C@H](CO)N1C[C@H](C)[C@H](CN(C)CC2CC2)Oc2c(NC(=O)c3ccc(-c4nccs4)cc3)cccc2C1=O,0,-1,3,.,14,-3
SMILES,F508del corr,Xi reactivation,PGC1a acetyl inh,Cneo AK release,FN deposition inh,DENV2 CPE rescue
COc1ccc2c(n1)Sc1nc3ccccc3nc1N2,-5,68*,30,-1,-41,-9
Cn1cc(C(=O)OCC2CCN(CCNS(C)(=O)=O)CC2)c2ccccc21,16*,0,0,-1,6,-5
C[C@H]1CN([C@@H](C)CO)S(=O)(=O)c2ccc(-c3ccc(F)cc3)cc2O[C@@H]1CN(C)C(=O)C1CCCCC1,3,-1,3,0,-28,52*
COCC(=O)Nc1ccc2c(c1)C(=O)N(C)C[C@@H](OC)[C@@H](C)CN(C(=O)CC1CC1)[C@@H](C)CO2,1,0,2,-2,7,-4
COc1ccc2c3c([nH]c2c1)[C@H](CO)N(S(=O)(=O)c1ccc(C)cc1)CC31CN(C(=O)Cc2cccnc2)C1,-1,0,1,.,.,27*
CCC(=O)N1CC2(CN(C(=O)c3cccnc3)C2)c2c([nH]c3cc(OC)ccc23)[C@H]1CO,-1,0,12,.,.,?
Cc1ccccc1-c1cnc2c(c1)C(=O)N([C@@H](C)CO)C[C@H](C)[C@@H](CN(C)C(=O)c1ccccc1)O2,-1,0,4,1,-1,-5
C[C@@H]1CCCCO[C@H](CN(C)Cc2ccccc2)[C@@H](C)CN([C@@H](C)CO)C(=O)c2cc(NC(=O)c3ccccc3)ccc2O1,0,0,2,-3,19,54*
CC(=O)OCC1=C(C(=O)O)N2C(=O)C(NC(=O)CCn3nc(C)c(Cl)c3C)C2SC1 (stereo not drawn),-1,0,-9,.,33*,1
Cc1nc2ccn(Cc3ccccc3)c(=O)c2cc1C(=O)N1CCN(c2ccccc2)CC1,2,0,1,3,0,26*
